From ChEMBL document CHEMBL1138900, “2,5-diketopiperazines as potent, selective, and orally bioavailable oxytocin antagonists. 3. Synthesis, pharmacokinetics, and in vivo potency” (J Med Chem, 2006)
Values after ≈ are worked out from the molar mass of the structure shown. Where a SMILES comes first, the peptide text is derived from it. Bridges are numbered along the chain shown (N, C = ends). [ ]: non-standard residue; d: D form. Orn = NCCC[C@H](N)C(=O)O; Mpa = O=C(O)CCS

Tests used:
[1] = Solubility of the compound; assay type: physicochemical
Summary of the method: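 Aqueous solubility (mg mL⁻¹) measured by precipitation followed by HPLC.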

[2] = Oral bioavailability in rat; assay type: ADME, organism-based; conditions: in vivo
[3] = AUC in dog; assay type: ADME, organism-based, Canis lupus familiaris; parameters: concentration or dose not given beside the values; conditions: plasma
Summary of the method: (§1)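 Dog pharmacokinetics, n = 3; dosed at 0.6 mg/kg in 5% DMSO/95% PEG400. AUC reported as ng·h mL⁻¹ and clearance as mL min⁻¹ kg⁻¹.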

[4] = AUC in rat; assay type: ADME, organism-based; parameters: concentration or dose not given beside the values; conditions: plasma
Summary of the method: (§2)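 Rat pharmacokinetics, n = 4; dosed at 5 mg/kg in 5% DMSO/95% PEG400. AUC in ng·h mL⁻¹, clearance in mL min⁻¹ kg⁻¹, half-life in h.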

Canis familiaris = assay: (§3) Oral bioavailability in dog; assay type: ADME, organism-based, Canis lupus familiaris; conditions: in vivo
[5] = Clearance in dog; assay type: ADME, organism-based, Canis lupus familiaris; conditions: in vivo; summary of the method: as §1
[6] = Clearance in rat; assay type: ADME, organism-based; conditions: in vivo; summary of the method: as §2
Oxytocin receptor [7] = target: T1, Oxytocin receptor (Homo sapiens, UniProt P30559); assay: Displacement of [3H]oxytocin from human OTR
T1 sequence (P30559 whole entry): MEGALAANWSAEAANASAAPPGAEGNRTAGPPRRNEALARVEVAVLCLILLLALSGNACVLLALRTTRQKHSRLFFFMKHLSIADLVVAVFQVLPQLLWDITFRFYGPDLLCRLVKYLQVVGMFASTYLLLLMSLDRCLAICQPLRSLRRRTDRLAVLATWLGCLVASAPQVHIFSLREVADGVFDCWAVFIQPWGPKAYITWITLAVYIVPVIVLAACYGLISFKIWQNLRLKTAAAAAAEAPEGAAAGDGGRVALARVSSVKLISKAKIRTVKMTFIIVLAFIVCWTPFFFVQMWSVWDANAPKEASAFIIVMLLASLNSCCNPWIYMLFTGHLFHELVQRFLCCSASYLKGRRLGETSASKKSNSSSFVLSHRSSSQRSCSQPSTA

[8] = Lipophilicity, log D by CHI method; assay type: physicochemical; conditions: read-out: Log D
Summary of the method: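 Lipophilicity determined by an HPLC-based method.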

Cytochrome P450 3A4 [9] = target: T2, Cytochrome P450 3A4 (Homo sapiens, UniProt P08684); assay: Inhibition of CYP450 3A4 transfected in human microsome using DEF fluorogenic substrate; assay type: ADME, microsomes
T2 sequence (P08684 whole entry): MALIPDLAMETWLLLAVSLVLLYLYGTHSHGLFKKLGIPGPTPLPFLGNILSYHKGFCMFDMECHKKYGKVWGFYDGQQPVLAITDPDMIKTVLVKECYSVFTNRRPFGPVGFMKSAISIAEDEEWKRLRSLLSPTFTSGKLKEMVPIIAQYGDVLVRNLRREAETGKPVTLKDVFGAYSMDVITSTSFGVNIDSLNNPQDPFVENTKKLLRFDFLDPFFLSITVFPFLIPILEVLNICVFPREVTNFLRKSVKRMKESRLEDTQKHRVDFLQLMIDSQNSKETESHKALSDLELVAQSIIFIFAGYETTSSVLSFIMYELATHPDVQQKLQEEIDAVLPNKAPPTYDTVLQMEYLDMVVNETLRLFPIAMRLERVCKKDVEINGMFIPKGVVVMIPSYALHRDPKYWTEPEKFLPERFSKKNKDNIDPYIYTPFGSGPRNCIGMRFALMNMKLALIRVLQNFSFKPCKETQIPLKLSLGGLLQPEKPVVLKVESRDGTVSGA
Summary of the method: (§4)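 Recombinant human CYP isozymes, with reaction progress followed by fluorogenic substrates; DEF and 7-benzyloxyquinoline used as CYP3A4 substrates. Compounds dissolved at 1.65 mM in DMSO/methanol and serially diluted to give IC50 (μM). A positive control run for each isozyme.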

Oxytocin receptor [10] = target: T1, Oxytocin receptor; assay: Antagonist activity against human OTR expressed in CHO cells measured as calcium influx by FLIPR assay; assay type: functional, cell-based
[11] = Half life in dog; assay type: ADME, organism-based, Canis lupus familiaris; conditions: in vivo
Cytochrome P450 3A4 [12] = target: T2, Cytochrome P450 3A4; assay: Inhibition of CYP450 3A4 transfected in human microsome using PPR fluorogenic substrate; assay type: ADME, microsomes
[13] = Half life in rat; assay type: ADME, organism-based; conditions: in vivo; summary of the method: as §2
Vasopressin V1a receptor = Vasopressin V1a receptor (Homo sapiens, UniProt P37288); assay: Displacement of vasopressin from human V1aR
Sequence of Vasopressin V1a receptor (P37288 whole entry): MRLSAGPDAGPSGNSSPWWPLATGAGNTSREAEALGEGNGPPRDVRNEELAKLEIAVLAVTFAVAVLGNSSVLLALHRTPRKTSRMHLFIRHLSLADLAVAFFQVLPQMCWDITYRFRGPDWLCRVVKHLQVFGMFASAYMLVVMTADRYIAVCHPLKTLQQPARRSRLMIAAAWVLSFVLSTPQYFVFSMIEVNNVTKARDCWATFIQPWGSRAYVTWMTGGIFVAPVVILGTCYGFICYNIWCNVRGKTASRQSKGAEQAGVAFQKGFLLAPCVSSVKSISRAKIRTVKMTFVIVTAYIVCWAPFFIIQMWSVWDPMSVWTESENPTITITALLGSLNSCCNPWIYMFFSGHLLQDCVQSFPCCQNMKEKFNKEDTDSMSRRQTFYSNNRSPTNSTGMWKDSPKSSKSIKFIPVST

Cytochrome P450 1A2 = target: T3, Cytochrome P450 1A2 (Homo sapiens, UniProt P05177); assay: Inhibition of CYP450 1A2 transfected in human microsome; assay type: ADME; summary of the method: as §4
T3 sequence (P05177 whole entry): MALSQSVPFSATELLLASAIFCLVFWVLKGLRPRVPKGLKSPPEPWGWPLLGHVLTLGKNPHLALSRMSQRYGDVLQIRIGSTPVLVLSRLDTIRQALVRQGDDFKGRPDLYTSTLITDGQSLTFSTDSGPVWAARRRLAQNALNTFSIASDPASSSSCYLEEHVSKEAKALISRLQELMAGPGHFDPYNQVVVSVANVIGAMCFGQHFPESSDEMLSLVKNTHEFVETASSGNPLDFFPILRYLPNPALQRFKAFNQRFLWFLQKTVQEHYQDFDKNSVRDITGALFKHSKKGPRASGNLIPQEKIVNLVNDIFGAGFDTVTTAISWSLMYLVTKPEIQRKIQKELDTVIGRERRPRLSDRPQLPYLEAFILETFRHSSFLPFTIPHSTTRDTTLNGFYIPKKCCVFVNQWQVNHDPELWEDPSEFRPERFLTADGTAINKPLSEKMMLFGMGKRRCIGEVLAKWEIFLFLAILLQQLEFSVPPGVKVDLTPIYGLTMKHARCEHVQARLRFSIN

[14] = Volume of distribution in rat; assay type: ADME, organism-based; conditions: in vivo, read-out: Vdss
Oxytocin receptor [15] = target: T4, Oxytocin receptor (Rattus norvegicus, UniProt P70536); assay: Displacement of [3H]oxytocin from rat OTR
T4 sequence (P70536 whole entry): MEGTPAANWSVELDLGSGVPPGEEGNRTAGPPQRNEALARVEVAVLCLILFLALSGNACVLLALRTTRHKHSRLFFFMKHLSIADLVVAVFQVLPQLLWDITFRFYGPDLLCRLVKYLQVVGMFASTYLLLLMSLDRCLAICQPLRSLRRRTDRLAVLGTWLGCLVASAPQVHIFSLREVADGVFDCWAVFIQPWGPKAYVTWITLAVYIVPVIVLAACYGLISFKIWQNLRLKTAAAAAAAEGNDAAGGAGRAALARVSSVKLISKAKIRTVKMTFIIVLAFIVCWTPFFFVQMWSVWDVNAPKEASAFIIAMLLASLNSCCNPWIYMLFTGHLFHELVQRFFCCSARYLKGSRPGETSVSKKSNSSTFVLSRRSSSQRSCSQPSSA

[16] = as §3; assay type: ADME, organism-based, Canis lupus familiaris; conditions: in vivo
Vasopressin V2 receptor = Vasopressin V2 receptor (Homo sapiens, UniProt P30518); assay: Displacement of vasopressin from human V2R
Sequence of Vasopressin V2 receptor (P30518 whole entry): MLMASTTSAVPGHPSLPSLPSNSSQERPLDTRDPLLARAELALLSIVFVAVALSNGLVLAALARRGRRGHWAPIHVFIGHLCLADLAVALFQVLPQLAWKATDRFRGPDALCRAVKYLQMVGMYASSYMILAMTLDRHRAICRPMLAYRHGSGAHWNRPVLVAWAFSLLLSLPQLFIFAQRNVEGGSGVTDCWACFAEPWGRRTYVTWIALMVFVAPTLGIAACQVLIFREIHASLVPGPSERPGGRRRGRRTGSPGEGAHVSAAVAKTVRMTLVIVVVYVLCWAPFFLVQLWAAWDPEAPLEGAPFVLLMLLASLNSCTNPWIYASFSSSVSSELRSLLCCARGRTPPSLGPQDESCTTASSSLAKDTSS

Cytochrome P450 2C19 = Cytochrome P450 2C19 (Homo sapiens, UniProt P33261); assay: Inhibition of CYP450 2C19 transfected in human microsome; assay type: ADME; summary of the method: as §4
Sequence of Cytochrome P450 2C19 (P33261 whole entry): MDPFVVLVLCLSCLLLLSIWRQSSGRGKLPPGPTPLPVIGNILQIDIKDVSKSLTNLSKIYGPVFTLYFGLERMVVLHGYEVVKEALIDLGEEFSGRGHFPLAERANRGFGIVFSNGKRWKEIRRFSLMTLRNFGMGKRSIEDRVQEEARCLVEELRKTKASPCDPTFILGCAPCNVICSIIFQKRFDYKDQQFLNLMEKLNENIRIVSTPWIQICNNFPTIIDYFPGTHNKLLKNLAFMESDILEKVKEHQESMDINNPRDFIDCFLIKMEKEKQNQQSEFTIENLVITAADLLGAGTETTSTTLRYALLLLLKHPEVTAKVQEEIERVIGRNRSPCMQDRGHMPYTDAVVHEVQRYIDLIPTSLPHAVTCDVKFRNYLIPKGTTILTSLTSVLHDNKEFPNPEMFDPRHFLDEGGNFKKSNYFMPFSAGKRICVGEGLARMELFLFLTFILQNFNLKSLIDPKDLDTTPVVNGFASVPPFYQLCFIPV

Vasopressin V1b receptor = target: T5, Vasopressin V1b receptor (Homo sapiens, UniProt P47901); assay: Displacement of vasopressin from human V1bR
T5 sequence (P47901 whole entry): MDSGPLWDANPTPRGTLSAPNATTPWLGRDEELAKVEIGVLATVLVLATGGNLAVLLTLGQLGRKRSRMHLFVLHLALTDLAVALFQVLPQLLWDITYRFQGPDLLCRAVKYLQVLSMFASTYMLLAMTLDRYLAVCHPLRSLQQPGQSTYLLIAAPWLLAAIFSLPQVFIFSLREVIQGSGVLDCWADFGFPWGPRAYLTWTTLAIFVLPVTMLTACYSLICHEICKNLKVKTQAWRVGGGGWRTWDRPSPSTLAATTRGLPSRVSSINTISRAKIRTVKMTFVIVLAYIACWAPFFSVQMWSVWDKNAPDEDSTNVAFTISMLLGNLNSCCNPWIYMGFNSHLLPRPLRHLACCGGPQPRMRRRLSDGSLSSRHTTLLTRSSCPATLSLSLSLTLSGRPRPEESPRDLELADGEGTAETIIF

Cytochrome P450 2D6 = Cytochrome P450 2D6 (Homo sapiens, UniProt P10635); assay: Inhibition of CYP450 2D6 transfected in human microsome using DEF fluorogenic substrate; assay type: ADME, microsomes; summary of the method: as §4
Sequence of Cytochrome P450 2D6 (P10635 whole entry): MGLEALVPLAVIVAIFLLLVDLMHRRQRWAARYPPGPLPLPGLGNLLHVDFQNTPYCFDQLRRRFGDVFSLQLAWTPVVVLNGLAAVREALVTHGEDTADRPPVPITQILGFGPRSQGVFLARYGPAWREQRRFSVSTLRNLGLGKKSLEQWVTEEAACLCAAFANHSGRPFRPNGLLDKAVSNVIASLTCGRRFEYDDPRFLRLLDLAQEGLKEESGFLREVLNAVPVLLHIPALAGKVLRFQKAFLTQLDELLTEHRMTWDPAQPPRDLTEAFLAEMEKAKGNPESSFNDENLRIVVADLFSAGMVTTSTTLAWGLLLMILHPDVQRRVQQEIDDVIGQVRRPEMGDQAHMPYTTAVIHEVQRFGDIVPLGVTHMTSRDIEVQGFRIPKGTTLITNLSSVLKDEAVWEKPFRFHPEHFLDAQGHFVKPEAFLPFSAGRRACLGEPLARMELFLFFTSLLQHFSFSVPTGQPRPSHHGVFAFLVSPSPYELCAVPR

Oxytocin receptor [17] = target: T1, Oxytocin receptor; assay: […] activity at human OTR expressed in CHO cells assessed as inhibition of oxytocin-induced calcium mobilization by FLIPR assay; assay type: functional, cell-based
Rattus norvegicus = assay: Reduction in oxytocin-induced uterine contraction in iv dosed anaesthetized rat; assay type: functional, organism-based; conditions: for IC50: Rattus norvegicus
Summary of the method: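 Anaesthetized rats; uterine contractions elicited by iv oxytocin at a standard dose of 0.3 ug/kg. Test compound then given iv in rising doses (0.1, 0.3, 1 mg/kg) and the fall in contractility recorded. Plasma IC50 taken as the plasma concentration giving 50% inhibition of the response to the standard oxytocin dose.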

Cytochrome P450 2C9 = Cytochrome P450 2C9 (Homo sapiens, UniProt P11712); assay: Inhibition of CYP450 2C9 transfected in human microsome; assay type: ADME; summary of the method: as §4
Sequence of Cytochrome P450 2C9 (P11712 whole entry): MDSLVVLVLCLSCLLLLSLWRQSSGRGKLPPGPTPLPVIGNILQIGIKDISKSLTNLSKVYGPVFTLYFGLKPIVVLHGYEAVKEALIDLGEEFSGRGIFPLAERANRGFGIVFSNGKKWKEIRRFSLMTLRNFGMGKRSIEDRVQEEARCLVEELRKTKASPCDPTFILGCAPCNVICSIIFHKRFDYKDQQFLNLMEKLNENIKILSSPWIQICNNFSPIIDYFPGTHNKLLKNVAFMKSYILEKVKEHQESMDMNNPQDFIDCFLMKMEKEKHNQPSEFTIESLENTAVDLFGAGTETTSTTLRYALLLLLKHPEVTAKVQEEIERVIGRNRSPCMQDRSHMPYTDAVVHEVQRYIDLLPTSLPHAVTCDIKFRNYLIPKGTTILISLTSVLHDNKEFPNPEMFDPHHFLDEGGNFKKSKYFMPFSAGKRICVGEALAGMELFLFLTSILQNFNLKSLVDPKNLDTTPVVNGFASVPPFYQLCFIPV

[18] = Volume of distribution in dog; assay type: ADME, organism-based, Canis lupus familiaris; conditions: in vivo, read-out: Vdss

| Structure (SMILES) | solubility [1] [µg/mL] | bioavailability [2] [%] | AUC [3] [ng·h/mL] | AUC [4] [ng·h/mL] | clearance [5] [mL/min/kg] | clearance [6] [mL/min/kg] | Ki (Oxytocin receptor [7]) [nM] | chromatographic logD [8] | Ki (Oxytocin receptor [15]) [nM] | bioavailability [16] [%] | Activity (Rattus norvegicus) [mg/kg] | also measured |
| --- | --- | --- | --- | --- | --- | --- | --- | --- | --- | --- | --- | --- |
| CC(C)C[C@@H]1C(=O)N[C@H](C2Cc3ccccc3C2)C(=O)N1[C@@H](C(=O)NC(C)C)c1ccc(F)cc1F | 8 (≈ 16.1 µM) | 46 | 174 | 2880 | 11 | 36 | 1.26 | 3.4 | – | – | – | F (Canis familiaris): 13% |
| CC(C)C[C@@H]1C(=O)N[C@H](C2Cc3ccccc3C2)C(=O)N1[C@@H](C(=O)N(C)C)c1ccc(F)cc1F | 83 (≈ 172 µM) | 53 | 770 | – | 7 | 15 | 0.631 | 3.3 | 10 | 51 | 0.22 | IC50 (Cytochrome P450 3A4 [9]): 89000 nM; Ki (Oxytocin receptor [10]): 1.58 nM; half-life [11]: 2.1 h; IC50 (Cytochrome P450 3A4 [12]): 62000 nM; half-life [13]: 1.1 h; Ki (Vasopressin V1a receptor): > 6310 nM; IC50 (Cytochrome P450 1A2): 64000 nM; Vd [14]: 1.2 L/kg; Ki (Vasopressin V2 receptor): 316 nM; IC50 (Cytochrome P450 2C19): > 100000 nM; Ki (Vasopressin V1b receptor): > 6310 nM; IC50 (Cytochrome P450 2D6): > 100000 nM; IC50 (Oxytocin receptor [17]): 3.7 nM; IC50 (Rattus norvegicus): 227 nM; IC50 (Cytochrome P450 2C9): 49000 nM; Vd [18]: 1.1 L/kg |
| CC(C)C[C@@H]1C(=O)N[C@H](C2Cc3ccccc3C2)C(=O)N1[C@@H](C(=O)NC(C)C)c1ccc2occc2c1 | – | 68 | – | – | 6 | 9 | 1 | – | 63.1 | 95 | 5.4 | IC50 (Cytochrome P450 3A4 [9]): 2500 nM; Ki (Oxytocin receptor [10]): 3.98 nM; half-life [11]: 2.4 h; IC50 (Cytochrome P450 3A4 [12]): 4300 nM; half-life [13]: 2 h; Ki (Vasopressin V1a receptor): > 6310 nM; IC50 (Cytochrome P450 1A2): 73000 nM; Vd [14]: 1.4 L/kg; Ki (Vasopressin V2 receptor): 5010 nM; IC50 (Cytochrome P450 2C19): > 100000 nM; Ki (Vasopressin V1b receptor): > 6310 nM; IC50 (Cytochrome P450 2D6): 62000 nM; IC50 (Cytochrome P450 2C9): 3500 nM; Vd [18]: 0.9 L/kg |
| CC(C)C[C@@H]1C(=O)N[C@H](C2Cc3ccccc3C2)C(=O)N1[C@@H](C(=O)N1CCC1)c1ccc(F)cc1F | 1 (≈ 2.02 µM) | 17 | 710 | 660 | 4 | 22 | 0.631 | 3.3 | – | 37 | – | – |
| CC(C)C[C@@H]1C(=O)N[C@H](C2Cc3ccccc3C2)C(=O)N1[C@@H](C(=O)N(C)CCO)c1ccc(F)cc1F | 159 (≈ 310 µM) | 55 | 200 | 2350 | 6 | 19 | 0.126 | 2.8 | – | 14 | – | – |
| CNC(=O)[C@@H](c1ccc(F)cc1F)N1C(=O)[C@@H](C2Cc3ccccc3C2)NC(=O)[C@H]1CC(C)C | 89 (≈ 190 µM) | 98 | 82 | 3690 | 13 | 32 | 0.398 | 2.9 | – | 11 | – | – |
| CCOc1ccc(C[C@H]2NC(=O)CCSSC[C@@H](C(=O)N3CCC[C@H]3C(=O)N[C@@H](CCCN)C(=O)NCC(N)=O)NC(=O)[C@H](CC(N)=O)NC(=O)[C@H]([C@@H](C)O)NC(=O)[C@H]([C@@H](C)CC)NC2=O)cc1 [ATOSIBAN] ([Mpa][dY](Et)ITNCP[Orn]G-NH2; disulfide 1-6) | – | – | – | – | – | – | 39.8 | – | 39.8 | – | 0.63 | IC50 (Rattus norvegicus): 186 nM |
